Calls of active or inactive are those of the source. No cut-off for these calls is given here.

The subject of experiment [1] is COLO 205. Put plainly: Cytotoxicity against human COLO205 cells after 2 days by XTT assay. It is filed as functional, cell-based. The conditions noted are these: COLO 205, 48 h. In short, it runs like this: (§1)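 Test samples were supplied as DMSO solutions and applied to human colon tumour KM12 and COLO205 cells in a two-day in vitro XTT-based antiproliferative assay. Activity was expressed as IC50 (μM).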
For orientation: Tetrazolium assays rely on reduction of a dye to a coloured formazan, in cell work by metabolically active cells.

The test system of experiment [2] is COLO 205. Put plainly: Growth inhibition of human COLO205 cells after 2 days by XTT assay. The conditions noted are these: COLO 205, 48 h. In kind it is functional, cell-based. The essentials:
as §1

Experiment [3] has as its system KM12. Put plainly: Growth inhibition of human KM12 cells after 2 days by XTT assay. In kind it is functional, cell-based. Particulars: KM12, 48 h. In short, it runs like this: as §1
For experiment [4], the target named is Endothelial PAS domain-containing protein 1 (Homo sapiens) (UniProt Q99814). In words: Inhibition of HIF-2alpha expressed in 786O cells assessed as inhibition of VEGF expression by luciferase reporter gene assay. It is filed as cell-based. (A reporter such as luciferase makes a cellular process visible.)
Sequence of Endothelial PAS domain-containing protein 1 (Homo sapiens) (Q99814 whole entry, the tested form may be a part): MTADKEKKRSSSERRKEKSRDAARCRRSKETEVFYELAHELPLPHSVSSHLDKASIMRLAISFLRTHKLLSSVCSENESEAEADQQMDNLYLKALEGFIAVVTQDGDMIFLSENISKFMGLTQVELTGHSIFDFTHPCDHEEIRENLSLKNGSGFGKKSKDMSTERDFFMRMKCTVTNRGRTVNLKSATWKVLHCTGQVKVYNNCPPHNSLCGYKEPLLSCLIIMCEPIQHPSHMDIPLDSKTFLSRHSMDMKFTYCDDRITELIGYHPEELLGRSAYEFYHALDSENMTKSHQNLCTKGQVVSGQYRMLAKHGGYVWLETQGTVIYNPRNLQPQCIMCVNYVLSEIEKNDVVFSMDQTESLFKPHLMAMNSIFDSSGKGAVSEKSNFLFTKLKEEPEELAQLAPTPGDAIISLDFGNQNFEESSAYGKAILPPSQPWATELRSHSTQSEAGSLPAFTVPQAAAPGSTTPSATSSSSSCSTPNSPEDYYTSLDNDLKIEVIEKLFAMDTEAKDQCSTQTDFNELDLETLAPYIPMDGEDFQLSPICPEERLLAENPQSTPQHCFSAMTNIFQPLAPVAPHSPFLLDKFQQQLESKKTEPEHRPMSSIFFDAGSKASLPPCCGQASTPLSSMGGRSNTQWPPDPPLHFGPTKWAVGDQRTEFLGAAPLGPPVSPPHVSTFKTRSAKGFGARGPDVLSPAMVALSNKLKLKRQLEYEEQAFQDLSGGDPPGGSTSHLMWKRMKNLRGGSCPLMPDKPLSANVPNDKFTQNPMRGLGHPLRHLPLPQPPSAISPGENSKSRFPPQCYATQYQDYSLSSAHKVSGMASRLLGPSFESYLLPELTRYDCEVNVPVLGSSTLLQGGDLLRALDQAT
Experiment [5] concerns KM12. Put plainly: Cytotoxicity against human KM12 cells after 2 days by XTT assay. In kind it is functional, cell-based. The conditions noted are these: KM12, 48 h. In short, it runs like this: as §1

Broadly, the IC50 is the midpoint of a concentration-inhibition curve. For the compound `C=C1[C@@H](OC(C)=O)C[C@H]2[C@@](C)(CC[C@H]3C(C)(C)CCC[C@]23C)[C@@H]1C[C@H](O)[C@H](CCOC(C)=O)C(C)=O` [FLABELLIFERIN A], the 50% inhibitory concentration (IC50) in experiment [1] is 20 µM; in experiment [2], 20 µM; in experiment [3], 15 µM; in experiment [5] it was 15 µM. Besides, in experiment [4], the inhibition entry was “inactive”.
As to `CC(=O)O[C@H]1C[C@H]2[C@@](C)(CC[C@H]3C(C)(C)CCC[C@]23C)[C@@H]2C[C@H](O)C(C(C)=O)=C[C@@]12C` [FLABELLIFERIN B], the concentration for half-maximal inhibition (IC50) in experiment [1] is 20 µM; in experiment [2], 20 µM; in experiment [3], 18 µM; in experiment [5], 18 µM. Further, the inhibition entry in experiment [4] is “inactive”.

For the origin of these results see ChEMBL document CHEMBL2086315, “Flabelliferins A and B, sesterterpenoids from the South Pacific sponge Carteriospongia flabellifera” (J Nat Prod, 2012).
